Several values for one entry are separate records, joined by “and”; a condition that tells them apart may be missing. Equal entries are not always repeated.
Experiments:
[1] = system: Plasmodium falciparum; assay: In vitro inhibitory activity against chloroquine-sensitive Plasmodium falciparum HB3
[2] = system: Mus musculus; assay: Inhibitory activity against Plasmodium berghei (ANKA) in mice at a dose of 20 mg/kg for 4 days; format: functional; parameters: scale not given: the % may be the effect or the level left
Procedure, shortened: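 Peters' 4-day suppressive test. Female BALB/c mice (18-20 g) were inoculated iv with 1 × 10⁷ P. berghei ANKA-infected erythrocytes. Drug was given ip in 0.2 mL daily for 4 consecutive days, 5 mice per group, with chloroquine diphosphate as positive control. Blood smears were taken on day 5. % suppression of parasitemia was calculated against untreated infected controls for each dose.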

[3] = system: Plasmodium falciparum; assay: In vitro inhibitory activity against chloroquine-resistant Plasmodium falciparum K1; format: functional, organism-based
Procedure, shortened: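 Early ring-stage parasites in human A+ erythrocytes, RPMI 1640 with A+ serum and glucose. Twofold serial dilutions in duplicate from DMSO stocks (final DMSO ≤0.5%), 2.5% hematocrit, 1% parasitemia. Incubated 48 h at 37 °C under 93% N2/3% O2/4% CO2. Growth read as parasite lactate dehydrogenase activity (APAD/NBT reagent, 15 min, OD 550 nm). IC50 by linear regression, at least three separate determinations.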

[4] = system: DLD-1; assay: Cytotoxicity against DLD-1 cells when the drug is exposed for a time of 1 hr; format: functional, cell-based; conditions: Homo sapiens, DLD-1, 1 h
[5] = system: MAC15A; assay: Cytotoxicity against MAC15a cells when the drug is exposed for a time of 1 hr; format: functional, cell-based; conditions: Mus musculus
[6] = system: A549; assay: Cytotoxicity against A549 cells when the drug is exposed for a time of 1 hr; format: functional, cell-based; conditions: Homo sapiens, A549, 1 h
[7] = molecular target: T1, Histidine-rich protein PFHRP-II (Plasmodium falciparum) (UniProt P05227); assay: Inhibition of beta-hematin formation; No; format: functional
T1 sequence (whole entry): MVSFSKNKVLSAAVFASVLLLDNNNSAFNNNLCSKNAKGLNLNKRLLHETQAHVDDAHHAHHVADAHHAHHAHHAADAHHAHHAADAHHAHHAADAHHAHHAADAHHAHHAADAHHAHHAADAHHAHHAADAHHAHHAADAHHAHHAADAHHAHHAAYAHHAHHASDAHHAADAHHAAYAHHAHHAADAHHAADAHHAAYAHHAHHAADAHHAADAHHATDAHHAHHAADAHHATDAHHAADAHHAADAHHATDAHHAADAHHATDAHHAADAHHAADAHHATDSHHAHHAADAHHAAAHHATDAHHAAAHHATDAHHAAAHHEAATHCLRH

[8] = system: A549; assay: Cytotoxicity against A549 cells when the drug is exposed for a time of 96 hrs; format: functional, cell-based; conditions: Homo sapiens, A549, 96 h
[9] = system: MAC15A; assay: Cytotoxicity against MAC15a cells when the drug is exposed for a time of 96 hr; format: functional, cell-based; conditions: Mus musculus
[10] = system: DLD-1; assay: Cytotoxicity against DLD-1 cells when the drug is exposed for a time of 96 hrS; format: functional, cell-based; conditions: Homo sapiens, DLD-1, 96 h
[11] = molecular target: T1, Histidine-rich protein PFHRP-II (Plasmodium falciparum); assay: Inhibition of beta-hematin formation; Yes; format: functional

`C[n+]1c2ccccc2cc2[n-]c3c([N+](=O)[O-])cccc3c21` was tested. Which IC50 [1] did it give?
The IC50 was 4.14 µM.

What about the Activity [2] of the same compound?
Its Activity is 11.9% and 23.5%.

What about the IC50 [3] of the same compound?
The IC50 was 6.92 µM.

What about the IC50 [4] of the same compound?
The IC50 was > 100 µM.

What about the IC50 [5] of the same compound?
The IC50 was > 100 µM.

What about the IC50 [6] of the same compound?
Its IC50 is > 100 µM.

For `O=C(O)c1c2nc3ccccc3c-2[nH]c2ccccc12`, which IC50 [3] is on record?
The IC50 was > 100 µM.

And the inhibition [7]?
Its inhibition is “No inhibition”.

With `CC(=O)Nc1ccc2[n-]c3cc4ccccc4[n+](C)c3c2c1` as the compound, how does the IC50 [1] read?
The IC50 was 0.47 µM.

And the Activity [2]?
Its Activity is 13.3% and 14.7%.

And the IC50 [3]?
Its IC50 is 0.52 µM.

What about the IC50 [8] of the same compound?
The IC50 was 5.04 µM.

And the IC50 [4]?
The IC50 was > 100 µM.

And the IC50 [5]?
Its IC50 is > 100 µM.

And the IC50 [6]?
Its IC50 is > 100 µM.

And the IC50 [9]?
Its IC50 is 15.5 µM.

And the IC50 [10]?
Its IC50 is 20.4 µM.

What does the source list for `c1ccc2nc3c(cc2c1)[nH]c1ccccc13` [QUINDOLINE]?
IC50 [3]: > 100 µM; inhibition [7]: No inhibition

`C[n+]1c2ccccc2c(Cl)c2[nH]c3cc(Cl)ccc3c21` was tested. Which IC50 [3] did it give?
Its IC50 is 27 µM.

What about the IC50 [5] of the same compound?
The IC50 was 14.4 µM.

With `C[n+]1c2ccccc2c(Cl)c2[nH]c3ccccc3c21` as the compound, how does the IC50 [1] read?
Its IC50 is 1.67 µM.

And the IC50 [3]?
The IC50 was 0.24 µM.

What about the IC50 [5] of the same compound?
The IC50 was 30.5 µM.

How did the IC50 [1] turn out when `C[n+]1c2ccccc2cc2[n-]c3c([N+](=O)[O-])cc([N+](=O)[O-])cc3c21` was run?
Its IC50 is 0.45 µM.

What about the Activity [2] of the same compound?
Its Activity is 20.3% and 30.2%.

What about the IC50 [3] of the same compound?
The IC50 was 0.65 µM.

And the “beta-hematin formation inhibition (yes/no)” value [11]?
Its value is “Inhibition”.

What about the IC50 [4] of the same compound?
The IC50 was > 100 µM.

And the IC50 [5]?
The IC50 was 28.5 µM.

And the IC50 [6]?
The IC50 was > 100 µM.

`C[n+]1c2ccccc2c(Cl)c2[nH]c3cc(Br)ccc3c21` was tested. Which IC50 [3] did it give?
Its IC50 is 7.18 µM.

What about the IC50 [5] of the same compound?
The IC50 was 23.1 µM.

`C[n+]1c2ccc(Br)cc2cc2[nH]c3ccc(Br)cc3c21.[I-]` was tested. Which IC50 [1] did it give?
The IC50 was 0.026 µM.

And the IC50 [3]?
The IC50 was 0.049 µM.

And the “beta-hematin formation inhibition (yes/no)” value [11]?
Its value is “Inhibition”.

And the IC50 [9]?
The IC50 was 6.04 µM.

With `C[n+]1c2ccccc2c(Cl)c2[nH]c3ccc(Cl)cc3c21` as the compound, how does the IC50 [3] read?
Its IC50 is 7.62 µM.

Which IC50 [1] does the source give for `C[n+]1c2ccccc2cc2[nH]c3ccc(Br)cc3c21.[I-]` here?
The IC50 was 0.19 µM.

And the IC50 [3]?
Its IC50 is 0.26 µM.

What about the “beta-hematin formation inhibition (yes/no)” value [11] of the same compound?
Its value is “Inhibition”.

What about the IC50 [5] of the same compound?
The IC50 was 66.2 µM.

With `C[n+]1c2ccc(Br)cc2cc2[nH]c3ccccc3c21.[I-]` as the compound, how does the IC50 [1] read?
The IC50 was 0.45 µM.

What about the IC50 [3] of the same compound?
The IC50 was 0.26 µM.

And the IC50 [8]?
Its IC50 is 2.07 µM.

And the “beta-hematin formation inhibition (yes/no)” value [11]?
The value was “Inhibition”.

What about the IC50 [4] of the same compound?
The IC50 was > 100 µM.

And the IC50 [5]?
Its IC50 is > 100 µM.

What about the IC50 [6] of the same compound?
The IC50 was > 100 µM.

What about the IC50 [9] of the same compound?
Its IC50 is 5.79 µM.

And the IC50 [10]?
The IC50 was 2.29 µM.

For `C[n+]1c2ccc(Br)cc2c(Cl)c2[nH]c3ccccc3c21`, which IC50 [3] is on record?
The IC50 was 4.75 µM.

`C[n+]1c2ccccc2cc2[n-]c3ccc([N+](=O)[O-])cc3c21` was tested. Which IC50 [1] did it give?
The IC50 was 0.14 µM.

What about the IC50 [3] of the same compound?
The IC50 was 0.65 µM.

What about the “beta-hematin formation inhibition (yes/no)” value [11] of the same compound?
Its value is “Inhibition”.

And the IC50 [4]?
Its IC50 is 48.9 µM.

And the IC50 [5]?
Its IC50 is 35.4 µM.

And the IC50 [6]?
Its IC50 is 35.6 µM.

Which “beta-hematin formation inhibition (yes/no)” value [11] does the source give for `CCN(CC)CCCC(C)Nc1ccnc2cc(Cl)ccc12.O=P(O)(O)O.O=P(O)(O)O` (centres undefined) [CHLOROQUINE PHOSPHATE] here?
Its value is “Inhibition”.

What does the source list for `NC(=O)c1c2nc3ccccc3c-2[nH]c2ccccc12`?
IC50 [3]: > 100 µM; inhibition [7]: No inhibition

With `C[n+]1c2ccccc2cc2[nH]c3ccccc3c21` [CRYPTOLEPTINE IODIDE] as the compound, how does the IC50 [3] read?
The IC50 was 0.44 µM.

And the IC50 [8]?
Its IC50 is 0.55 µM.

What about the inhibition [11] of the same compound?
Its inhibition is “Inhibition”.

What about the IC50 [4] of the same compound?
Its IC50 is 93 µM.

And the IC50 [5]?
The IC50 was 67.2 µM.

And the IC50 [6]?
Its IC50 is 61.4 µM.

And the IC50 [9]?
The IC50 was 9.65 µM.

What about the IC50 [10] of the same compound?
The IC50 was 1.44 µM.

Reference: ChEMBL document CHEMBL1134600, “Synthesis and evaluation of cryptolepine analogues for their potential as new antimalarial agents” (J Med Chem, 2001)
